# Where “and” joins values, the source holds several entries; their conditions need not be identical. Equal entries are not always repeated. Where two headings read alike, the source gives them in different places.
# Assays:
# [1] = MTS cytotoxicity assay in HaCaT cells; assay type: cell-based, human; details: human, HaCaT cells (spontaneously immortalized keratinocytes)
# In short: (§1)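 Cells kept in DMEM with 10% heat-inactivated newborn calf serum plus penicillin/streptomycin/amphotericin B at 37 °C, 5% CO₂. Seeded 5,000 per well. Compound in DMSO added at 1–1000 μM for 18 h, then MTS for 2 h. A490 read with A650 reference, medium+MTS background subtracted. Viability given as % of DMSO-treated cells, triplicates. CC₅₀ by linear regression of the two points bracketing 50%.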
# [2] = MTS cytotoxicity assay in Hs27 cells; assay type: cell-based, human; details: human, Hs27 cells (foreskin fibroblasts)
# In short: as §1
# [3] = test system: HaCaT, Hs27 and Jurkat cells; experiment: MTS cytotoxicity assay, statements summarised over the cell lines; assay type: cell-based; details: for toxicity (MTS assay), in words: all three cell lines (HaCaT, Hs27, Jurkat), concentrations 1 to 1000 μM
# [4] = MTS cytotoxicity assay in Jurkat cells; assay type: cell-based, human; details: human, Jurkat cells (acute leukemia T lymphocytes)
# In short: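 Jurkat cells kept in RPMI with 10% heat-inactivated FBS plus antibiotics at 37 °C, 5% CO₂. Seeded 25,000 per well. Compound in DMSO at 1–1000 μM for 16 h, then MTS for 4 h. A490 read with A650 reference, background-corrected. Viability normalized to DMSO controls, triplicates. CC₅₀ from regression line through the two viabilities nearest 50%.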
# [5] = Differential scanning calorimetry; assay type: physicochemical; details: DSC; for Transition temperature: 25 to 200 °C, 2.5 °C/min; for Enthalpy: phase transition, from integration of the thermograms
# In short: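 Dry surfactant (1.0–1.5 mg) sealed in hermetic aluminum pans against an empty sealed-pan reference. Instrument calibrated with indium for temperature and enthalpy. Scanned 25–200 °C at 2.5 °C/min. Transition enthalpies obtained by integrating the thermograms.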
# [6] = cited from earlier work; for collapse pressure: room temperature
# [7] = Langmuir monolayer compression isotherms at the air-water interface; assay type: physicochemical; details: for formation of stable monolayers at the air-water interface: 14 °C, 150 mM NaCl / 1.5 mM CaCl2 subphase; for "lift-off" temperature: πtrans versus temperature extrapolated to zero surface pressure
# In short: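 Subphase was 150 mM NaCl plus 1.5 mM CaCl₂ in purified water (pH 7.0), held at set temperatures by circulating bath, with impurities vacuumed off. Spread 50 μL of 1.662 mM surfactant in dichloromethane:methanol 9:1, let solvent evaporate, then compressed symmetrically at 10 mm/min (7.5 cm²/min). Wilhelmy platinum plate. Limiting area by extrapolating linear condensed region to zero pressure. Three independent runs.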
# [8] = insoluble monolayers at the air-water interface
compound,measurement,setting,value
"CCCCCCCCCCn1cc(CO[C@@H]2OC[C@@H](O)[C@H](O)[C@H]2O)nn1 [Compound 5c, (1-Decyl-1H-1,2,3-triazol-4-yl)methyl β-D-xylopyranoside]",CC50 at 18 h,[1],120 ± 30 µM
same,CC50 at 18 h,[2],180 ± 50 µM
same,fold more toxic than 5b,"[3]; in both Jurkat and HaCaT cells, from CC50 values",approximately 8 fold
same,CC50 at 16 h,[4],77 ± 9 µM
same,Transition temperature,[5],133.6 ± 0.1 °C
same,Enthalpy,[5],9.32 ± 0.48 kcal/mol
n-nonyl glucosamine,limiting molecular area,[6]; 25 °C,46 Å^2/molecule
"CCCCCCCCCCCCCCCCn1cc(CO[C@@H]2OC[C@@H](O)[C@H](O)[C@H]2O)nn1 [Compound 5f, (1-Hexadecyl-1H-1,2,3-triazol-4-yl)methyl β-D-xylopyranoside]",formation of stable monolayers at the air-water interface,[7],formed stable monolayers
same,Atrans: mean molecular area at phase transition,[7]; subphase 22 °C,84.0 ± 2.0 Å^2/molecule
same,π max: maximum surface pressure (collapse pressure),[7]; subphase 22 °C,64.0 ± 3.0 mN/m
same,π trans: surface pressure at phase transition,[7]; subphase 22 °C,1.6 ± 0.2 mN/m
same,Atrans: mean molecular area at phase transition,[7]; subphase 26 °C,70.0 ± 2.0 Å^2/molecule
same,π max: maximum surface pressure (collapse pressure),[7]; subphase 26 °C,58.6 ± 0.8 mN/m
same,π trans: surface pressure at phase transition,[7]; subphase 26 °C,6.8 ± 0.1 mN/m
same,Atrans: mean molecular area at phase transition,[7]; subphase 30 °C,65.0 ± 2.0 Å^2/molecule
same,π max: maximum surface pressure (collapse pressure),[7]; subphase 30 °C,53.6 ± 1.0 mN/m
same,π trans: surface pressure at phase transition,[7]; subphase 30 °C,9.9 ± 0.1 mN/m
same,Atrans: mean molecular area at phase transition,[7]; subphase 33 °C,61.0 ± 2.0 Å^2/molecule
same,π max: maximum surface pressure (collapse pressure),[7]; subphase 33 °C,51.6 ± 0.4 mN/m
same,π trans: surface pressure at phase transition,[7]; subphase 33 °C,11.6 ± 0.3 mN/m
same,Atrans: mean molecular area at phase transition,[7]; subphase 37 °C,51 Å^2/molecule and 51.2 ± 0.9 Å^2/molecule
same,π max: maximum surface pressure (collapse pressure),[7]; subphase 37 °C,48.0 ± 2.0 mN/m
same,π trans: surface pressure at phase transition,[7]; subphase 37 °C,18 mN/m and 18.4 ± 0.4 mN/m
same,"""lift-off"" temperature",[7],20.2 °C
same,CC50 at 18 h,[1],> 1000 µM
same,CC50 at 18 h,[2],> 1000 µM
same,"toxicity (MTS assay), in words",[3],not toxic
same,CC50 at 16 h,[4],> 1000 µM
same,Transition temperature,[5],134.9 ± 0.1 °C
same,Enthalpy,[5],10.5 ± 0.48 kcal/mol
n-octyl glucosamine,limiting molecular area,[6]; 25 °C,48 Å^2/molecule
6-O-stearoyl galactopyranoside,limiting molecular area,[6]; [8],32 Å^2
same,collapse pressure,[6],66 mN/m
"CCCCCCCCCCCCCCn1cc(CO[C@@H]2OC[C@@H](O)[C@H](O)[C@H]2O)nn1 [Compound 5e, (1-Tetradecyl-1H-1,2,3-triazol-4-yl)methyl β-D-xylopyranoside]",formation of stable monolayers at the air-water interface,[7],formed stable monolayers
same,Atrans: mean molecular area at phase transition,[7]; subphase 14 °C,68 Å^2/molecule and 68.5 ± 0.9 Å^2/molecule
same,π max: maximum surface pressure (collapse pressure),[7]; subphase 14 °C,64.1 ± 0.5 mN/m
same,π trans: surface pressure at phase transition,[7]; subphase 14 °C,5.6 mN/m and 5.6 ± 0.2 mN/m
same,Atrans: mean molecular area at phase transition,[7]; subphase 17 °C,53.6 ± 0.9 Å^2/molecule
same,π max: maximum surface pressure (collapse pressure),[7]; subphase 17 °C,62.4 ± 1.4 mN/m
same,π trans: surface pressure at phase transition,[7]; subphase 17 °C,11.3 ± 0.2 mN/m
same,Atrans: mean molecular area at phase transition,[7]; subphase 22 °C,47.5 ± 0.2 Å^2/molecule
same,π max: maximum surface pressure (collapse pressure),[7]; subphase 22 °C,59.4 ± 0.6 mN/m
same,π trans: surface pressure at phase transition,[7]; subphase 22 °C,15.0 ± 0.1 mN/m
same,Atrans: mean molecular area at phase transition,[7]; subphase 26 °C,42.1 ± 0.7 Å^2/molecule
same,π max: maximum surface pressure (collapse pressure),[7]; subphase 26 °C,53.0 ± 2.0 mN/m
same,π trans: surface pressure at phase transition,[7]; subphase 26 °C,20.9 ± 0.2 mN/m
same,Atrans: mean molecular area at phase transition,[7]; subphase 30 °C,38 Å^2/molecule and 38.0 ± 1.2 Å^2/molecule
same,π max: maximum surface pressure (collapse pressure),[7]; subphase 30 °C,47.0 ± 3.0 mN/m
same,π trans: surface pressure at phase transition,[7]; subphase 30 °C,26 mN/m and 27.0 ± 0.5 mN/m
same,"""lift-off"" temperature",[7],9.2 °C
same,CC50 at 18 h,[1],> 1000 µM
same,CC50 at 18 h,[2],> 1000 µM
same,"toxicity (MTS assay), in words",[3],not toxic
same,CC50 at 16 h,[4],> 1000 µM
same,Transition temperature,[5],134.7 ± 0.4 °C
same,Enthalpy,[5],9.8 ± 0.24 kcal/mol
6-O-stearoyl glucopyranoside,limiting molecular area,[6]; [8],44 Å^2
same,collapse pressure,[6],43 mN/m
CCCCCCCCCCCCCC(=O)O [tetradecanoic acid],"""lift-off"" temperature",[6]; linear alkanoic acids,approximately 7 °C
